Converted amounts (≈) assume the structure as drawn.
Tests used:
Type in all cases: functional, cell-based
[1] = tested on: PC-8; test: Inhibitory effect tested in vitro for the growth of Lung adenocarcinoma PC-8 cell line; settings: Homo sapiens
Method in brief: (§1)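 MTT assay: tumor cells seeded at 1 × 10^4 per well, incubated 72 h with or without compound, then MTT added and OD 570 nm read. % inhibition = [1 − OD sample/OD control] × 100. IC50 is the concentration giving 50% inhibition of cell growth.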

[2] = tested on: HOS-TE85; test: Inhibitory effect tested in vitro for the growth of Osteosarcoma MNNG-HOS cell line; settings: Homo sapiens; method in brief: as §1
[3] = tested on: ST-KM-1; test: Inhibitory effect tested in vitro for the growth of Stomach adenocarcinoma ST-KM cell line; settings: Homo sapiens; method in brief: as §1
[4] = tested on: KHOS-321H; test: Inhibitory effect tested in vitro for the growth of Osteosarcoma KHOS-321H cell line; settings: Homo sapiens; method in brief: as §1
[5] = tested on: PC-3; test: Inhibitory effect tested in vitro for the growth of Lung adenocarcinoma PC-3 cell line; settings: Homo sapiens; method in brief: as §1
[6] = tested on: SK-ES1; test: Inhibitory effect tested in vitro for the growth of Osteosarcoma SK-ES-1 cell line; settings: Homo sapiens; method in brief: as §1
[7] = tested on: OST; test: Inhibitory effect tested in vitro for the growth of Osteosarcoma OST cell line; settings: Homo sapiens; method in brief: as §1
[8] = tested on: SW480; test: Inhibitory effect tested in vitro for the growth of colon adenocarcinoma SW-480 cell line; settings: Homo sapiens; method in brief: as §1
[9] = tested on: NUGC-4; test: Inhibitory effect tested in vitro for the growth of Stomach adenocarcinoma NUGC-4 cell line; settings: Homo sapiens; method in brief: as §1
[10] = tested on: MKN-28; test: Inhibitory effect tested in vitro for the growth of Stomach adenocarcinoma MKN- 28 cell line; settings: Homo sapiens; method in brief: as §1
[11] = tested on: PC-13; test: Inhibitory effect tested in vitro for the growth of Lung adenocarcinoma PC-13 cell line; settings: Homo sapiens, in the assay text read “Lung large-cell carcinoma” for “Lung adenocarcinoma”; method in brief: as §1
[12] = tested on: QG-56; test: Inhibitory effect tested in vitro for the growth of Lung squamous-cell carcinoma QG-56 cell line; settings: Homo sapiens; method in brief: as §1
[13] = tested on: PC-9; test: Inhibitory effect tested in vitro for the growth of Lung adenocarcinoma PC-9 cell line; settings: Homo sapiens; method in brief: as §1
[14] = tested on: MKN-1; test: Inhibitory effect tested in vitro for the growth of Stomach adenocarcinoma MKN-1 cell line; settings: Homo sapiens; method in brief: as §1
[15] = tested on: MKN-7; test: Inhibitory effect tested in vitro for the growth of Stomach adenocarcinoma MKN-7 cell line; settings: Homo sapiens; method in brief: as §1

Compound: Nc1ccn([C@@H]2O[C@H](CO)[C@@H](O)[C@H]2O)c(=O)n1 [CYTIDINE]
- IC50 [1]: 0.28 µg/mL (≈ 1.15 µM)
- IC50 [2]: 2.6 µg/mL (≈ 10.7 µM)
- IC50 [3]: > 100 µg/mL
- IC50 [4]: 0.27 µg/mL (≈ 1.11 µM)
- IC50 [5]: > 100 µg/mL
- IC50 [6]: 0.09 µg/mL (≈ 0.37 µM)
- IC50 [7]: > 100 µg/mL
- IC50 [8]: > 100 µg/mL
- IC50 [9]: > 100 µg/mL
- IC50 [10]: 4.5 µg/mL (≈ 18.5 µM)
- IC50 [11]: > 100 µg/mL
- IC50 [12]: > 100 µg/mL
- IC50 [13]: 1.6 µg/mL (≈ 6.58 µM)

Compound: N#C[C@H]1[C@H](O)[C@@H](CO)O[C@H]1n1ccc(N)nc1=O [TAS-109]
- IC50 [1]: 4.6 µg/mL (≈ 18.2 µM)
- IC50 [2]: 6.8 µg/mL (≈ 27 µM)
- IC50 [3]: 2.8 µg/mL (≈ 11.1 µM)
- IC50 [4]: 4.5 µg/mL (≈ 17.8 µM)
- IC50 [5]: 5.6 µg/mL (≈ 22.2 µM)
- IC50 [6]: 2.2 µg/mL (≈ 8.72 µM)
- IC50 [7]: 6.4 µg/mL (≈ 25.4 µM)
- IC50 [8]: 0.27 µg/mL (≈ 1.07 µM)
- IC50 [9]: 5.2 µg/mL (≈ 20.6 µM)
- IC50 [10]: 1.7 µg/mL (≈ 6.74 µM)
- IC50 [14]: 2.1 µg/mL (≈ 8.33 µM)
- IC50 [15]: 1.4 µg/mL (≈ 5.55 µM)
- IC50 [11]: > 100 µg/mL
- IC50 [12]: 40 µg/mL (≈ 159 µM)
- IC50 [13]: 4.4 µg/mL (≈ 17.4 µM)

From ChEMBL document CHEMBL1125937, “Nucleosides and nucleotides. 100. 2'-C-cyano-2'-deoxy-1-beta-D-arabinofuranosyl-cytosine (CNDAC): design of a potential mechanism-based DNA-strand-breaking antineoplastic nucleoside” (J Med Chem, 1991)
